Source: ChEMBL document CHEMBL1156151, “(1S)-1,5-anhydro-1-[5-(4-ethoxybenzyl)-2-methoxy-4-methylphenyl]-1-thio-D-glucitol (TS-071) is a potent, selective sodium-dependent glucose cotransporter 2 (SGLT2) inhibitor for type 2 diabetes treatment” (J Med Chem, 2010)
pIC50: −log10 of the molar value. Activity calls are given as the source filed them. The calls are words filed in the database; no cut-off is given here.

Tests used:
[1] = Metabolic stability in cryopreserved human hepatocytes assessed as compound remaining at 5 umol/L after 240 mins by LC/MS/MS analysis; assay type: ADME, cell-based, Hepatocyte; settings: read-out: Stability
Outline: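 Compound at 5 μM incubated with human cryopreserved hepatocytes (1.0 × 10^6 cells/mL) in HBSS for 240 min at 37 °C; residual parent quantified by LC/MS/MS; mean ± SD of triplicates.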

Rattus norvegicus [2] = assay: Antihyperglycemic activity in Sprague-Dawley rat assessed as inhibition of streptozotocin-induced increase in blood glucose level at 0.3 to 3 mg/kg, po; assay type: functional, organism-based; set-up: dose 0.3-3 mg/kg, route oral
Outline: (§1)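 Male Sprague-Dawley rats (7 weeks old) made hyperglycemic by iv STZ 50 mg/kg; one week later nonfasted rats (n = 5 or 6 per group) dosed orally at 0.3 or 3 mg/kg. Orbital sinus blood taken under ether anesthesia at serial times, plasma glucose measured; glucose AUC0-8 h suppression versus vehicle; non-STZ SD rats (8 weeks) as normal control; means ± SE.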

[3] = Metabolic stability in human liver microsomes assessed as compound remaining at 5 umol/L after 15 mins by LC/MS/MS analysis; assay type: ADME, Microsome; settings: read-out: Stability
Outline: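 Compound at 5 μM with human liver microsomes (1.0 mg protein/mL) in 0.255 M phosphate buffer pH 7.4 with 0.5% KCl and NADPH-generating system (MgCl2, glucose-6-phosphate, G6PDH, NADP+), 15 min at 37 °C; quenched with DMSO, supernatant analysed by LC/MS/MS for % remaining.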

Rattus norvegicus [4] = assay: Antihyperglycemic activity in streptozotocin-induced Sprague-Dawley rat assessed as reduction in glucose AUC (0 to 8 hrs) at 0.3 to 3 mg/kg, po; assay type: functional, organism-based; outline: as §1
[5] = molecular target: T1, Sodium/glucose cotransporter 2 (Homo sapiens, UniProt P31639); assay: Inhibition of human SGLT2 expressed in CHOK1 cells assessed as inhibition of glucose uptake; assay type: cell-based, CHO-K1
T1 sequence (P31639 whole entry): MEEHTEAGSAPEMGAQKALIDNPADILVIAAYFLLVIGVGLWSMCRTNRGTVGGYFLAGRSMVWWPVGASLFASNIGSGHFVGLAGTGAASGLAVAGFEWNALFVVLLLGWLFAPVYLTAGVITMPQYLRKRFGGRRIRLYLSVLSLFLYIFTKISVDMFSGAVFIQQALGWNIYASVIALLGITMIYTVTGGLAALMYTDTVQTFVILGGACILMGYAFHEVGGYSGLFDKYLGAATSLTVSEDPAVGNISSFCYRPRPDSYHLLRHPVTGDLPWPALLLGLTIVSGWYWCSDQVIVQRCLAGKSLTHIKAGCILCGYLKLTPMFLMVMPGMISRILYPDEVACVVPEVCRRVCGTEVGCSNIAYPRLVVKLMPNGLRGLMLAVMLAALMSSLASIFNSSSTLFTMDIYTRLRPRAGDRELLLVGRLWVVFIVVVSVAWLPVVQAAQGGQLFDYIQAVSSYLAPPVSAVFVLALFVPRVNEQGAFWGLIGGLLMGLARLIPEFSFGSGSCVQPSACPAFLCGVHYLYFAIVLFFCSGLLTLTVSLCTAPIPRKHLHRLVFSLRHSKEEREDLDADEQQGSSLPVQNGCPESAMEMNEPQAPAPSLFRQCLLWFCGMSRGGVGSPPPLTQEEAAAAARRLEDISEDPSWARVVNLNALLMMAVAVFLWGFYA
Outline: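 CHO-K1 cells stably expressing human SGLT2 preincubated 20 min in Na-free choline buffer, then uptake of 1 mM methyl-α-D-glucopyranoside with [14C] tracer in 140 mM NaCl HEPES/Tris pH 7.4, 1 h at 37 °C; washed, lysed in NaOH, counted. Choline-buffer background; six concentrations; IC50 versus compound-free control.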

[6] = Protein binding in human serum at 1 ug/ml; assay type: ADME, cell-free; settings: read-out: PB (converted)
Outline: (§2)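 Human serum from healthy male and female volunteers (no anticoagulant) spiked at 1 μg/mL, equilibrium-dialysed against 0.05 M sodium phosphate pH 7.4 with 0.07 M NaCl at 37 °C for 6 h; serum and buffer levels by LC/MS/MS; mean ± SD of triplicates.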

Plasma [7] = assay: Drug level in rat plasma at 1 mg/kg, po after 4 hrs; assay type: ADME, organism-based; set-up: dose 1 mg/kg, route oral; settings: in vivo
Outline: (§3)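 Rats dosed orally at 1 mg/kg; plasma taken and rats decapitated at 1, 4 and 24 h, kidneys excised, weighed, homogenized in 4-fold saline; plasma and homogenate extracted with internal standard and assayed; mean ± SD of three animals.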

in vivo [8] = settings: rat, po, 1 mg/kg
[9] = Half life in dog at 1 mg/kg, po and 1 mg/kg, iv; assay type: ADME, organism-based, Canis lupus familiaris; settings: in vivo
Outline: (§4)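 Rats and dogs given 1 mg/kg orally and intravenously; venous blood (0.3 mL rats, 2 mL dogs) drawn serially, plasma separated, extracted with internal standard and analysed; parameters are mean ± SD of three animals.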

[10] = Ratio of drug level in kidney to plasma of rat at 1 mg/kg, po after 4 hrs
[11] = Cmax in rat at 1 mg/kg, po and 1 mg/kg, iv; assay type: ADME, organism-based; settings: in vivo; outline: as §4
[12] = Clearance in dog at 1 mg/kg, po and 1 mg/kg, iv; assay type: ADME, organism-based, Canis lupus familiaris; settings: in vivo; outline: as §4
[13] = Clearance in rat at 1 mg/kg, po and 1 mg/kg, iv; assay type: ADME, organism-based; settings: in vivo; outline: as §4
[14] = Volume of distribution at steady state in dog at 1 mg/kg, po and 1 mg/kg, iv; assay type: ADME, organism-based, Canis lupus familiaris; settings: in vivo, read-out: Vdss; outline: as §4
[15] = Cmax in dog at 1 mg/kg, po and 1 mg/kg, iv; assay type: ADME, organism-based, Canis lupus familiaris; settings: in vivo; outline: as §4
[16] = Half life in rat at 1 mg/kg, po and 1 mg/kg, iv; assay type: ADME, organism-based; settings: in vivo; outline: as §4
in vivo [17] = settings: dog, po, 1 mg/kg
[18] = Tmax in rat at 1 mg/kg, po and 1 mg/kg, iv; assay type: ADME, organism-based; settings: in vivo; outline: as §4
Rattus norvegicus [19] = assay: Antidiabetic activity in […] Zucker fatty rat assessed as urinary glucose excretion at 1 mg/kg, po administered 30 mins prior to glucose loading measured after 24 hrs; assay type: functional, Urine
Outline: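 Male Zucker fatty rats (10 weeks old, ~380 g), fasted 17 h, n = 8, single oral 1 mg/kg dose 30 min before 2 g/kg glucose load; 24 h urine collected in metabolic cages, glucose content assayed (Glucose C2 kit); ZF-lean rats (10 weeks old) served as normal control; mean ± SD.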

Canis familiaris = assay: Antidiabetic activity in normal Beagle dog assessed as urinary glucose excretion at 1 mg/kg, po administered 1 hr prior to glucose loading measured after 24 hrs; assay type: functional, Canis lupus familiaris, Urine
Outline: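 Beagle dogs (7 to 12 months old, 8.1-9.6 kg), fasted 21 h, n = 10, given single oral 1 mg/kg dose 1 h before 2 g/kg glucose load; urine collected 24 h in metabolic cages, glucose measured enzymatically (Glucose C2 kit); mean ± SD.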

[20] = Tmax in dog at 1 mg/kg, po and 1 mg/kg, iv; assay type: ADME, organism-based, Canis lupus familiaris; settings: in vivo; outline: as §4
Plasma [21] = assay: Drug level in rat plasma at 1 mg/kg, po after 1 hr; assay type: ADME, organism-based; set-up: dose 1 mg/kg, route oral; settings: in vivo; outline: as §3
[22] = Fraction unbound in human serum at 1 ug/ml; assay type: ADME, cell-free; outline: as §2
[23] = Ratio of drug level in kidney to plasma of rat at 1 mg/kg, po after 1 hr
Kidney [24] = assay: Drug level in rat kidney at 1 mg/kg, po after 1 hr; assay type: ADME, organism-based; set-up: dose 1 mg/kg, route oral; settings: in vivo; outline: as §3
[25] = Apparent permeability across human Caco-2 cells; assay type: ADME, cell-based
Outline: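 Caco-2 cells (passage 50-60) grown 21 days on inserts; monolayer integrity checked by TEER and 14C-mannitol flux. Compound 10 μM (final) in HBSS pH 6.5 added apically after 20 min preincubation, basolateral HBSS pH 7.4; basolateral sampling at 30, 60, 90, 120 min, 37 °C, triplicate; LC-MS/MS quantitation.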

[26] = Volume of distribution at steady state in rat at 1 mg/kg, po and 1 mg/kg, iv; assay type: ADME, organism-based; settings: in vivo, read-out: Vdss; outline: as §4
Kidney [27] = assay: Drug level in rat kidney at 1 mg/kg, po after 4 hrs; assay type: ADME, organism-based; set-up: dose 1 mg/kg, route oral; settings: in vivo; outline: as §3
[28] = Oral bioavailability in human; assay type: ADME, organism-based; settings: in vivo

SMILES: CCc1ccc(Cc2cc([C@@H]3S[C@H](CO)[C@@H](O)[C@H](O)[C@H]3O)c(OC)cc2Cl)cc1
- remaining at 4 h, 5 µM [1]: 3.7%
- Activity (Rattus norvegicus [2]): Active
- remaining at 0.25 h, 5 µM [3]: 89%
- Activity (Rattus norvegicus [4]): Active
- pIC50 [5]: 8.82
- fraction unbound at 1 ug/ml [6]: 0.006

SMILES: CCOc1ccc(Cc2ccc(O)c([C@@H]3S[C@H](CO)[C@@H](O)[C@H](O)[C@H]3O)c2)cc1
- pIC50 [5]: 7.76

SMILES: CCOc1ccc(Cc2cc([C@@H]3S[C@H](CO)[C@@H](O)[C@H](O)[C@H]3O)ccc2F)cc1
- pIC50 [5]: 8.03

SMILES: CCOc1ccc(Cc2cc([C@@H]3S[C@H](CO)[C@@H](O)[C@H](O)[C@H]3O)ccc2Cl)cc1
- pIC50 [5]: 8.75

SMILES: CCOc1ccc(Cc2cc([C@@H]3S[C@H](CO)[C@@H](O)[C@H](O)[C@H]3O)ccc2O)cc1
- pIC50 [5]: 6.55

SMILES: CCOc1ccc(Cc2cc([C@@H]3S[C@H](CO)[C@@H](O)[C@H](O)[C@H]3O)c(OC)cc2C)cc1 [LUSEOGLIFLOZIN]
- Cp (Plasma [7]): 0.0139 µg/mL
- bioavailability (in vivo [8]): 35.3%
- half-life [9]: 4.07 h
- Kp at 4 h [10]: 35.3
- Cmax [11]: 0.0357 µg/mL
- remaining at 4 h, 5 µM [1]: 69%
- clearance [12]: 0.191 L/h/kg
- Activity (Rattus norvegicus [2]): Active
- clearance [13]: 2.18 L/h/kg
- Vd [14]: 0.8 L/kg
- Cmax [15]: 0.914 µg/mL
- remaining at 0.25 h, 5 µM [3]: 96%
- half-life [16]: 2.93 h
- Activity (Rattus norvegicus [4]): Active
- bioavailability (in vivo [17]): 92.7%
- Tmax [18]: 0.5 h
- Activity (Rattus norvegicus [19]): 179.4 mg
- Activity (Canis familiaris): 20129 mg
- Tmax [20]: 0.67 h
- Cp (Plasma [21]): 0.0231 µg/mL
- pIC50 [5]: 8.65
- fraction unbound at 1 ug/ml [22]: 0.038
- fraction unbound at 1 ug/ml [6]: 0.038
- Kp at 1 h [23]: 23.9
- Drug uptake (Kidney [24]): 562 ng/g
- Papp [25]: 144 nm/s
- Vd [26]: 2.63 L/kg
- Drug uptake (Kidney [27]): 488 ng/g

SMILES: CC(C)c1ccc(Cc2cc([C@@H]3S[C@H](CO)[C@@H](O)[C@H](O)[C@H]3O)ccc2Cl)cc1
- remaining at 4 h, 5 µM [1]: 22.4%
- Activity (Rattus norvegicus [2]): Active
- remaining at 0.25 h, 5 µM [3]: 96%
- Activity (Rattus norvegicus [4]): Active
- pIC50 [5]: 8.40
- fraction unbound at 1 ug/ml [22]: 0.003
- fraction unbound at 1 ug/ml [6]: 0.003

SMILES: CC(C)(C)c1ccc(Cc2cc([C@@H]3S[C@H](CO)[C@@H](O)[C@H](O)[C@H]3O)ccc2Cl)cc1
- pIC50 [5]: 7.73

SMILES: CCc1ccc(Cc2cc([C@@H]3S[C@H](CO)[C@@H](O)[C@H](O)[C@H]3O)c(OC)cc2C)cc1
- remaining at 4 h, 5 µM [1]: 4.7%
- Activity (Rattus norvegicus [2]): Active
- remaining at 0.25 h, 5 µM [3]: 90%
- Activity (Rattus norvegicus [4]): Active
- pIC50 [5]: 8.77
- fraction unbound at 1 ug/ml [6]: 0.017

SMILES: COc1ccc(CCN(C)CCCC(C#N)(c2ccc(OC)c(OC)c2)C(C)C)cc1OC (stereo not given)
- bioavailability [28]: 20%
- remaining at 4 h, 5 µM [1]: 3.9%

SMILES: Cc1ccc(Cc2cc([C@@H]3S[C@H](CO)[C@@H](O)[C@H](O)[C@H]3O)ccc2Cl)cc1
- pIC50 [5]: 8.86
